Source: PubChem
PHOSPHO1 block = inhibitors of human PHOSPHO1 phosphatase; AID 1565; recombinant PHOSPHO1, absorbance phosphatase assay; Q8TCT1; inhibition, % at 13.3 µM; actives 1.1% (n = 290,000); in the data active means inhibition above about 60%
Target sequence (Q8TCT1 whole entry, looked up): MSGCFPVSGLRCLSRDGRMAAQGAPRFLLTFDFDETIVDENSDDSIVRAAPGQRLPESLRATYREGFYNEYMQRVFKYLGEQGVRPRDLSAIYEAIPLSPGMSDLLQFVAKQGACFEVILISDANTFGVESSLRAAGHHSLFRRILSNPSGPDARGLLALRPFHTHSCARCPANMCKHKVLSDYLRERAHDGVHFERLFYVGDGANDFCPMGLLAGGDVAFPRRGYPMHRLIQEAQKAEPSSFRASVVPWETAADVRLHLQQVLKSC
Efa HMGR inh = inhibitors of class II HMG-CoA reductase from Enterococcus faecalis; purified E. faecalis HMGR, NADPH absorbance 340 nm kinetic; inhibition, % at 10 µM; actives 0.41% (n = 190,000); AID 1066;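 active means inhibition above a set limit, the median over all tested compounds plus 3 SD, cut at about 9.5% in these data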;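 further: enzyme runs in reverse so mevalonate oxidation gives rising NADPH absorbance; 0% = complete reaction with DMSO and 100% = background rate lacking mevalonate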
RanGTP-Impb inh = inhibitors of RanGTP-importin-beta interaction, primary screen, biochemical, FRET, CFP-Ran, YFP-importin-beta, homogeneous. cell-free CFP-Ran/YFP-importin-beta FRET ratio. actives 1.1% (n = 300,000). inhibition, % (no concentration beside the values);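 active means more than half of the replicate wells show a fall in the fluorescence ratio signal beyond about 16%, limit read from the data, passing the limit was not always enough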;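 further: 0% = DMSO wells and 100% = Ran loaded with GDP instead of GTP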
Wee1 degr inh = human Wee1 degradation inhibition, primary screen | P30291 | actives 1.2% (n = 220,000) | HeLa Luc-Wee1K328M stability, luciferase luminescence; 100% = proteasome inhibitor MG132 effect | reporter increase, % at 5 µM;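 active means activation above the mean of all tested compounds plus 3 SD, set per screening run, cut at about 8.8% in these data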;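 further: cells exposed to compound for 20 h before luminescence read; 0% = DMSO alone and 100% = MG132 at 30 µM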
Runt-CBFb FRET = Runt domain-CBFb interaction inhibition; Q01196+Q13951; Cerulean-Runt/Venus-CBFb FRET ratio 530/480, 1 h; inhibition, % at 20 µM; actives 0.46% (n = 220,000);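 active means inhibition over about 50% at 20 µM in the single-dose screen, limit read from the data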;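 further: 0% = DMSO wells and 100% = excess unlabeled CBFb competitor control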
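Assay system: Cerulean-Runt domain fusion protein, energy donor; Signal: fluorescence energy transfer, 422 nm excitation, 530/480 nm emission; Timing: 1 h compound exposure, room temperature; Control set: unlabeled CBFb; Medium: Tris buffer pH 7.5 with salts and BSA; Compound: single test concentration of 20 µM, 1% DMSO final; Probe or stimulus: Venus-CBFb 100 nM.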
Runt-SMMHC FRET = inhibitors of human RUNX1 Runt domain binding to CBFb-SMMHC; Q01196+Q13951; Cerulean-Runt/Venus-CBFb-SMMHC FRET ratio 530/480, 1 h; inhibition, % at 20 µM; actives 0.74% (n = 220,000);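 active means mean inhibition across duplicate retests at 20 µM reaching about 50%, limit read from the data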;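 further: 0% = DMSO wells and 100% = wells with excess untagged CBFb-SMMHC; inhibitors lower the FRET ratio by blocking Runt binding to CBFb-SMMHC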
The depositor's hits bear a star. The list is not random: actives were taken first. Their share in the collection is about 3.4%.

`Nc1nonc1-n1nnc(C(=O)N/N=C/c2cccc(F)c2)c1CN1CCCCCC1` gave RanGTP-Impb inh 6.7.
For CCOC(=O)Cn1c(C)[n+](CC(=O)c2ccccc2)c2ccccc21 the results were PHOSPHO1 block 31.5, RanGTP-Impb inh 2.5, Wee1 degr inh 0.3, Runt-CBFb FRET 1.7 and Runt-SMMHC FRET 0.2.
For CC1CCN(S(=O)(=O)c2ccc(C(=O)N3CCN(c4ccccc4F)CC3)cc2)CC1 the results were PHOSPHO1 block 60.1*, Efa HMGR inh -0.5, RanGTP-Impb inh inconclusive, Wee1 degr inh 0.2, Runt-CBFb FRET -4.4 and Runt-SMMHC FRET 3.0.
Screening O=C(NCC(=O)N(Cc1ccco1)C(C(=O)NC1CCCC1)c1cccnc1)c1ccco1 (stereo unspecified) returned Efa HMGR inh 2.8, RanGTP-Impb inh -4.6 and Wee1 degr inh 5.0.
For CCn1c(-c2ccccc2Cl)nn(CC(=O)Nc2ccccc2C)c1=S the results were PHOSPHO1 block 100.4*, Efa HMGR inh -0.1, RanGTP-Impb inh 0.5, Wee1 degr inh -3.0, Runt-CBFb FRET -11.5 and Runt-SMMHC FRET 2.3.
Screening COc1ccccc1-c1nc(COc2ccc(Cl)cc2Cl)no1 returned PHOSPHO1 block 21.0, RanGTP-Impb inh 0.5, Wee1 degr inh 2.9, Runt-CBFb FRET -0.4 and Runt-SMMHC FRET 0.9.
For COc1ccccc1NC(=O)c1ccc(S(=O)(=O)N2CCOCC2)cc1 the results were PHOSPHO1 block -7.5, Efa HMGR inh 3.9, RanGTP-Impb inh 1.4, Wee1 degr inh -0.8, Runt-CBFb FRET -0.3 and Runt-SMMHC FRET 3.3.
For Cc1nn(-c2ccccc2)c(C)c1NC(=O)COC(=O)c1ccc(Cl)c(S(N)(=O)=O)c1 the results were RanGTP-Impb inh -3.2.
Screening Cc1cccn2c(=O)c(/C=C(\C#N)C(=O)NC3CCS(=O)(=O)C3)c(N3CC(C)OC(C)C3)nc12 (stereo unspecified) returned PHOSPHO1 block 3.8, RanGTP-Impb inh inconclusive, Wee1 degr inh -1.0, Runt-CBFb FRET 11.5 and Runt-SMMHC FRET 102.9*.
Cn1cccc1/C=N/n1c(-c2ccc(Cl)cc2)n[nH]c1=S was read as PHOSPHO1 block 65.6*, Efa HMGR inh -1.9, RanGTP-Impb inh 17.7, Wee1 degr inh -0.7, Runt-CBFb FRET 13.6 and Runt-SMMHC FRET 19.2.
Screening CC(=O)N1CCC2(CC1)C(C#N)=C(N)Oc1c2sc2nc(C)cc(C)c12 returned PHOSPHO1 block 6.3, Efa HMGR inh 0.0, RanGTP-Impb inh inconclusive, Wee1 degr inh 3.9, Runt-CBFb FRET 1.0 and Runt-SMMHC FRET 1.9.
CCn1c(SCC(=O)NCC2CCCO2)nnc1-c1c[nH]c2ccccc12 (stereo unspecified) was read as PHOSPHO1 block -29.1, Efa HMGR inh 1.1, RanGTP-Impb inh 4.9, Wee1 degr inh -1.4, Runt-CBFb FRET 3.5 and Runt-SMMHC FRET -2.9.
Screening COc1ccc(C=C2c3ccccc3C(=O)c3ccccc32)c(OC)c1 returned PHOSPHO1 block 23.9, RanGTP-Impb inh 1.8, Wee1 degr inh -0.3, Runt-CBFb FRET -1.2 and Runt-SMMHC FRET 0.7.
CCN1CCN(C(=O)CS(=O)(=O)Cc2nc(-c3ccc(C)cc3)oc2C)CC1 was read as PHOSPHO1 block 22.2, Efa HMGR inh -10.9, RanGTP-Impb inh 3.0, Wee1 degr inh 5.3, Runt-CBFb FRET -0.5 and Runt-SMMHC FRET -1.2.
Screening Cn1c(=O)c2c(ncn2CC(=O)OCC(=O)Nc2ccccc2)n(C)c1=O returned PHOSPHO1 block 51.4, Efa HMGR inh 10.2*, RanGTP-Impb inh -1.1, Wee1 degr inh -2.6, Runt-CBFb FRET -0.8 and Runt-SMMHC FRET 1.5.
Screening CN(c1ccc(C(=O)Nc2cccnc2)cc1)S(=O)(=O)c1ccc(Cl)cc1 returned PHOSPHO1 block 62.8* and RanGTP-Impb inh -1.1.
Screening Fc1ccc(-n2cc(CNCCc3ccccn3)c(-c3ccccc3Cl)n2)cc1 returned PHOSPHO1 block 67.1*, Efa HMGR inh -1.8, RanGTP-Impb inh -2.1, Wee1 degr inh -3.5, Runt-CBFb FRET -1.3 and Runt-SMMHC FRET 0.3.
`Cc1ccc(N=Nc2ccc(O)c(/C=N\NC(=O)c3ccc(N)cc3)c2)cc1C` gave PHOSPHO1 block 17.1, Efa HMGR inh -7.0, RanGTP-Impb inh -3.5, Wee1 degr inh 9.5*, Runt-CBFb FRET -2.2 and Runt-SMMHC FRET -0.2.
Screening COc1ccc(NC(=O)Nc2c(C)n(C)n(-c3ccccc3)c2=O)cc1 returned PHOSPHO1 block -18.1, Efa HMGR inh -9.6, RanGTP-Impb inh 0.1, Wee1 degr inh -1.9, Runt-CBFb FRET -0.1 and Runt-SMMHC FRET 1.5.
N/C(Cn1cncn1)=N\NC(=O)C(=O)Nc1cccc(C(F)(F)F)c1 was read as PHOSPHO1 block 60.0*, Efa HMGR inh -0.4, RanGTP-Impb inh -0.5, Wee1 degr inh 0.6, Runt-CBFb FRET 3.9 and Runt-SMMHC FRET -1.1.
For O=C(O)c1ccc(N2C(=O)CC(SC(=NCc3ccc4c(c3)OCO4)Nc3ccc(F)cc3)C2=O)cc1 (stereo unspecified) the results were PHOSPHO1 block 10.8, Efa HMGR inh 3.5, RanGTP-Impb inh -0.4, Wee1 degr inh -3.0, Runt-CBFb FRET -10.2 and Runt-SMMHC FRET -7.4.
`COc1ccc(-c2nc(CS(=O)CC(=O)NC(C)CCc3ccccc3)c(C)o2)cc1OC` (stereo unspecified) gave PHOSPHO1 block 22.5 and RanGTP-Impb inh 3.1.
`O=C(COC(=O)CCc1c[nH]c2ccccc12)NC1CCS(=O)(=O)C1` (stereo unspecified) gave PHOSPHO1 block 11.3, Efa HMGR inh 14.6*, RanGTP-Impb inh -3.2, Wee1 degr inh 3.3, Runt-CBFb FRET -2.0 and Runt-SMMHC FRET -6.7.
Screening CCOc1ccc(S(=O)(=O)NN)cc1 returned PHOSPHO1 block 92.4*, Efa HMGR inh -9.0, RanGTP-Impb inh -3.1, Wee1 degr inh 0.9, Runt-CBFb FRET -2.3 and Runt-SMMHC FRET -2.8.
O=C(CSc1nnc(-c2ccco2)c(-c2ccco2)n1)Nc1ccccc1 was read as PHOSPHO1 block 63.8*, Efa HMGR inh 2.3, RanGTP-Impb inh -2.9, Wee1 degr inh 2.9, Runt-CBFb FRET 11.2 and Runt-SMMHC FRET -9.1.
Screening CCCC(C(=O)Nc1nccs1)c1ccccc1 (stereo unspecified) returned PHOSPHO1 block 1.3, Efa HMGR inh 0.3, RanGTP-Impb inh 3.3, Wee1 degr inh 0.2, Runt-CBFb FRET -1.9 and Runt-SMMHC FRET 1.1.
`CNC(=O)/C(C#N)=C/c1c(N2CCN(c3ccccc3)CC2)nc2c(C)cccn2c1=O` gave PHOSPHO1 block 7.1 and RanGTP-Impb inh 19.0*.
`CCOC(=O)N1CCc2c(sc(NC(=O)C3COc4ccccc4O3)c2C(N)=O)C1` (stereo unspecified) gave PHOSPHO1 block 17.8 and RanGTP-Impb inh 0.6.
For CN(C)/C=C(/C(=O)c1ccc(Cl)cc1Cl)S(=O)(=O)c1ccc(Cl)cc1 the results were PHOSPHO1 block -0.3, Efa HMGR inh -8.1, RanGTP-Impb inh 1.2, Wee1 degr inh 0.9, Runt-CBFb FRET 0.5 and Runt-SMMHC FRET 1.7.
For CN1Cc2sc(N)c(C#N)c2CC1(C)C the results were PHOSPHO1 block 25.3, Efa HMGR inh 1.7, RanGTP-Impb inh 116.6*, Wee1 degr inh 0.1, Runt-CBFb FRET 89.0* and Runt-SMMHC FRET 81.6*.
`O=C(Cc1cccs1)Nc1ccccc1F` gave PHOSPHO1 block 28.6 and RanGTP-Impb inh 3.1.
